From ChEMBL document CHEMBL3102784, “Salicylanilide diethyl phosphates: synthesis, antimicrobial activity and cytotoxicity” (Bioorg Med Chem, 2014)
Values after ≈ are worked out from the molar mass of the structure shown. Active and inactive are the calls of the source. The calls are words filed in the database; no cut-off is given here.

Experiments:
[1] = system: Pichia kudriavzevii; test: Antifungal activity against Candida krusei E28 after 24 hrs by broth microdilution method; type: functional; details: E28, 24 h
Outline: (§1)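 Broth microdilution in RPMI 1640 with glutamine, fluconazole as reference. For yeasts, MIC is ≥80% growth reduction (IC80) versus control. For filamentous fungi, the value is expressed as IC50. Readings at 24 and 48 h.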

[2] = system: Klebsiella pneumoniae; test: Antibacterial activity against Klebsiella pneumoniae D 11750/08 at 500 micromol/L after 24 to 48 hrs by broth microdilution method; type: functional, organism-based
Outline: (§2)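 Broth microdilution in Mueller–Hinton broth, compounds dissolved in DMSO, tested over a dilution series from 500 downward. MIC taken as ≥95% growth reduction (IC95) versus drug-free control. Benzylpenicillin comparator. Readings at 24 and 48 h.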

[3] = system: Trichosporon asahii; test: Antifungal activity against Trichosporon asahii 1188 after 48 hrs by broth microdilution method; type: functional; details: Trichosporon asahii, 1188, 48 h; outline: as §1
[4] = system: Candida tropicalis; test: Antifungal activity against Candida tropicalis 156 at 500 micromol/L after 24 to 48 hrs by broth microdilution method; type: functional, organism-based; outline: as §1
[5] = system: Escherichia coli; test: Antibacterial activity against Escherichia coli CCM 4517 at 500 micromol/L after 24 to 48 hrs by broth microdilution method; type: functional, organism-based; outline: as §2
[6] = system: Enterococcus sp.; test: Antibacterial activity against Enterococcus sp. J 14365/08 at 500 micromol/L after 24 to 48 hrs by broth microdilution method; type: functional, organism-based; outline: as §2
[7] = system: Mycobacterium avium; test: Antimycobacterial activity against isoniazid, rifampicin, ethambutol and ofloxacin-resistant Mycobacterium avium My 330/88 after 21 days; type: functional; details: My 330/88, 504 h
Outline: (§3)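 Micromethod MIC in Šula's semisynthetic medium at 37 °C. Compounds added in DMSO at 1000 down to 0.032 µmol/L. Isoniazid standard in sterile water at 0.5–250 µmol/L. Inocula: H37Rv 10^3, M. avium 10^5, M. kansasii 10^4. Read at 14 and 21 d, plus 7 d for M. kansasii.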

[8] = system: Mycobacterium kansasii; test: Antimycobacterial activity against Mycobacterium kansasii My 235/80 after 14 days; type: functional; details: My 235/80, 336 h; outline: as §3
[9] = system: Mycobacterium kansasii; test: Antimycobacterial activity against Mycobacterium kansasii My 235/80 after 7 days; type: functional; details: My 235/80, 168 h; outline: as §3
[10] = system: Pichia kudriavzevii; test: Antifungal activity against Candida krusei E28 after 48 hrs by broth microdilution method; type: functional; details: E28, 48 h; outline: as §1
[11] = system: Nakaseomyces glabratus; test: Antifungal activity against Candida glabrata 20/I at 500 micromol/L after 24 to 48 hrs by broth microdilution method; type: functional, organism-based; outline: as §1
[12] = system: Staphylococcus aureus; test: Antibacterial activity against Staphylococcus aureus CCM 4516/08 after 24 hrs by broth microdilution method; type: functional; details: CCM 4516/08, 24 h; outline: as §2
[13] = system: Mycobacterium kansasii; test: Antimycobacterial activity against Mycobacterium kansasii 6509/96 after 7 days; type: functional; details: 6509/96, 168 h; outline: as §3
[14] = system: Lichtheimia corymbifera; test: Antifungal activity against Absidia corymbifera 272 after 48 hrs by broth microdilution method; type: functional; details: Lichtheimia corymbifera, 272, 48 h; outline: as §1
[15] = system: Klebsiella pneumoniae; test: Antibacterial activity against ESBL-positive Klebsiella pneumoniae J 14368/08 at 500 micromol/L after 24 to 48 hrs by broth microdilution method; type: functional, organism-based; outline: as §2
[16] = system: Mycobacterium tuberculosis; test: Antimycobacterial activity against Mycobacterium tuberculosis H37Rv My 331/88 after 14 days; type: functional; details: H37Rv My 331/88, 336 h; outline: as §3
[17] = system: Mycobacterium kansasii; test: Antimycobacterial activity against Mycobacterium kansasii My 235/80 after 21 days; type: functional; details: My 235/80, 504 h; outline: as §3
[18] = system: Lichtheimia corymbifera; test: Antifungal activity against Absidia corymbifera 272 after 24 hrs by broth microdilution method; type: functional; details: Lichtheimia corymbifera, 272, 24 h; outline: as §1
[19] = system: Staphylococcus aureus; test: Antibacterial activity against methicillin-resistant Staphylococcus aureus H 5996/08 after 24 hrs by broth microdilution method; type: functional; details: H 5996/08, 24 h; outline: as §2
[20] = system: Staphylococcus aureus; test: Antibacterial activity against Staphylococcus aureus CCM 4516/08 after 48 hrs by broth microdilution method; type: functional; details: CCM 4516/08, 48 h; outline: as §2
[21] = system: Staphylococcus epidermidis; test: Antibacterial activity against Staphylococcus epidermidis H 6966/08 after 48 hrs by broth microdilution method; type: functional; details: H 6966/08, 48 h; outline: as §2
[22] = system: Staphylococcus aureus; test: Antibacterial activity against methicillin-resistant Staphylococcus aureus H 5996/08 after 48 hrs by broth microdilution method; type: functional; details: H 5996/08, 48 h; outline: as §2
[23] = system: Mycobacterium kansasii; test: Antimycobacterial activity against Mycobacterium kansasii 6509/96 after 21 days; type: functional; details: 6509/96, 504 h; outline: as §3
[24] = system: Aspergillus fumigatus; test: Antifungal activity against Aspergillus fumigatus 231 after 24 hrs by broth microdilution method; type: functional; details: Aspergillus fumigatus, 231, 24 h; outline: as §1
[25] = system: Staphylococcus epidermidis; test: Antibacterial activity against Staphylococcus epidermidis H 6966/08 after 24 hrs by broth microdilution method; type: functional; details: H 6966/08, 24 h; outline: as §2
[26] = system: HepG2; test: Cytotoxicity against human HepG2 cells after 24 hrs by CellTiter assay; type: cell-based; details: HepG2, 24 h
Outline: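 HepG2 cells (passage 27–33) in MEM with 10% FBS, L-glutamine and NEAA, seeded at 1×10^4 per well. Treated next day with compounds at 0.1–100 µM (or 0.1–25 µmol/L), triplicates, <1% DMSO, for 24 h at 37 °C, 5% CO2. MTS reagent added for 2 h, absorbance read at 490 nm. IC50 taken against untreated (100%) and 10% DMSO (0%) controls.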

[27] = system: Pseudomonas aeruginosa; test: Antibacterial activity against Pseudomonas aeruginosa CCM 1961 at 500 micromol/L after 24 to 48 hrs by broth microdilution method; type: functional, organism-based; outline: as §2
[28] = system: Mycobacterium tuberculosis; test: Antimycobacterial activity against Mycobacterium tuberculosis H37Rv My 331/88 after 21 days; type: functional; details: H37Rv My 331/88, 504 h; outline: as §3
[29] = system: Candida albicans; test: Antifungal activity against Candida albicans ATCC 44859 after 48 hrs by broth microdilution method; type: functional; details: ATCC 44859, 48 h; outline: as §1
[30] = system: Trichophyton mentagrophytes; test: Antifungal activity against Trichophyton mentagrophytes 445 after 72 hrs by broth microdilution method; type: functional; details: Trichophyton mentagrophytes, 445, 72 h
Outline: (§4)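 Filamentous dermatophyte tested by broth microdilution in RPMI 1640 with glutamine, fluconazole as reference. Value expressed as IC50 relative to growth control. Read at 72 and 120 h.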

[31] = system: Aspergillus fumigatus; test: Antifungal activity against Aspergillus fumigatus 231 after 48 hrs by broth microdilution method; type: functional; details: Aspergillus fumigatus, 231, 48 h; outline: as §1
[32] = system: Candida albicans; test: Antifungal activity against Candida albicans ATCC 44859 after 24 hrs by broth microdilution method; type: functional; details: ATCC 44859, 24 h; outline: as §1
[33] = system: Trichosporon asahii; test: Antifungal activity against Trichosporon asahii 1188 after 24 hrs by broth microdilution method; type: functional; details: Trichosporon asahii, 1188, 24 h; outline: as §1
[34] = system: Mycobacterium kansasii; test: Antimycobacterial activity against Mycobacterium kansasii 6509/96 after 14 days; type: functional; details: 6509/96, 336 h; outline: as §3
[35] = system: Mycobacterium avium; test: Antimycobacterial activity against isoniazid, rifampicin, ethambutol and ofloxacin-resistant Mycobacterium avium My 330/88 after 14 days; type: functional; details: My 330/88, 336 h; outline: as §3
[36] = system: Trichophyton mentagrophytes; test: Antifungal activity against Trichophyton mentagrophytes 445 after 120 hrs by broth microdilution method; type: functional; details: Trichophyton mentagrophytes, 445, 120 h; outline: as §4

SMILES	MIC80 [1] [µM]	Activity [2]	MIC80 [3] [µM]	Activity [4]	Activity [5]	Activity [6]	MIC [7] [µM]	MIC [8] [µM]	MIC [9] [µM]	MIC80 [10] [µM]	Activity [11]	MIC95 [12] [µM]	MIC [13] [µM]	MIC50 [14] [µM]	Activity [15]	MIC [16] [µM]	MIC [17] [µM]	MIC50 [18] [µM]	MIC95 [19] [µM]	MIC95 [20] [µM]	other results
CCOP(=O)(OCC)Oc1ccc(Br)cc1C(=O)Nc1ccc(Cl)c(Cl)c1	> 500	inactive	> 500	inactive	inactive	inactive	16 (≈ 7.95 µg/mL)	4 (≈ 1.99 µg/mL)	2 (≈ 0.994 µg/mL)	> 500	inactive	500 (≈ 249 µg/mL)	2 (≈ 0.994 µg/mL)	> 500	inactive	1 (≈ 0.497 µg/mL)	4 (≈ 1.99 µg/mL)	> 500	500 (≈ 249 µg/mL)	> 500	MIC95 [21]: > 500 µM; MIC95 [22]: > 500 µM; MIC [23]: 4 µM (≈ 1.99 µg/mL); MIC50 [24]: > 500 µM; MIC95 [25]: 500 µM (≈ 249 µg/mL); IC50 [26]: 2040 nM; Activity [27]: inactive; MIC [28]: 1 µM (≈ 0.497 µg/mL); MIC80 [29]: > 500 µM; MIC50 [30]: > 500 µM; MIC50 [31]: > 500 µM; MIC80 [32]: > 500 µM; MIC80 [33]: > 500 µM; MIC [34]: 4 µM (≈ 1.99 µg/mL); MIC [35]: 16 µM (≈ 7.95 µg/mL); MIC50 [36]: > 500 µM
CCOP(=O)(OCC)Oc1ccc(Cl)cc1C(=O)Nc1ccc(Cl)c(Cl)c1	> 500	inactive	> 500	inactive	inactive	inactive	16 (≈ 7.24 µg/mL)	4 (≈ 1.81 µg/mL)	4 (≈ 1.81 µg/mL)	> 500	inactive	> 500	4 (≈ 1.81 µg/mL)	> 500	inactive	1 (≈ 0.453 µg/mL)	4 (≈ 1.81 µg/mL)	> 500	> 500	> 500	MIC95 [21]: > 500 µM; MIC95 [22]: > 500 µM; MIC [23]: 4 µM (≈ 1.81 µg/mL); MIC50 [24]: > 500 µM; MIC95 [25]: > 500 µM; IC50 [26]: 2840 nM; Activity [27]: inactive; MIC [28]: 1 µM (≈ 0.453 µg/mL); MIC80 [29]: > 500 µM; MIC50 [30]: 500 µM (≈ 226 µg/mL); MIC50 [31]: > 500 µM; MIC80 [32]: > 500 µM; MIC80 [33]: > 500 µM; MIC [34]: 4 µM (≈ 1.81 µg/mL); MIC [35]: 16 µM (≈ 7.24 µg/mL); MIC50 [36]: 500 µM (≈ 226 µg/mL)
